Screening results deposited in PubChem BioAssay by several laboratories.
Only some compounds are listed: those with a hit (about 9.2% of all), similar ones and a draw of the others.
L major viab = reduces viability of Leishmania major promastigotes. resazurin fluorescence viability. inhibition, % at 10 µM. 9% of 200,000 active; in the data active = inhibition above about 50%;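 also: promastigotes grown with compound for 44 hours at 28 °C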
PTEN del growth = growth suppressors of cells with PTEN tumor suppressor deletion; 1.2% of 140,000 active; HCT116 PTEN-null viability, CellTiter-Glo, 60 h; stronger effect = lower value; viability, % at 10 µM; AID 827;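 active = viability at or below a set limit, 4 SD under the median of all tested compounds, cut at about 3.7% in these data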;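 also: PTEN knockout HCT116 line with beta catenin targeted HCT116 as companion control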
HCT116 bCat-KO = beta-catenin-lacking colon tumor cell growth suppression | 1.5% of 140,000 active | HCT116 beta-catenin knockout viability, CellTiter-Glo, 60 h; stronger effect = lower value | viability, % at 10 µM;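 active = viability at or under a set limit, the compound median less 4 SD, cut at about 6% in these data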;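 also: 0% = Hyamine 1622 control at 20 µM and 100% = untreated cell control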
Dynein transport = blocks dynein driven cargo transport along microtubules; 0.47% of 220,000 active; AID 1381; 3617.4 mouse cells, GR-EGFP nuclear translocation imaging; test concentration mostly 20 µM; stimulated with dexamethasone, 1 µM; stronger effect = lower value; z-score, hits read low;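 active = plate z-score of nuclear minus cytoplasmic receptor signal below a set negative limit, without overly bright fluorescence or cell loss, cut at about -3.5 in these data, passing the limit was not always enough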;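 also: z-score of nuclear minus cytoplasmic ring GR-EGFP intensity difference per well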
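Buffer or medium: tet-free, stripped-serum medium; reagent: dexamethasone at 1.0 µM final, 30 min; incubation: 48 h induction, 1 h compound, 30 min dex at 37 °C; measured by: formaldehyde fixation, Hoechst nuclear stain, 10x automated fluorescence imaging; read-out: nuclear-to-cytoplasmic GR-EGFP distribution per well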
Autophagy HCS = modulators of autophagy | MEF GFP-LC3 puncta imaging; test concentration mostly 10 µM | calls only at 10 µM (by protocol) | 0.98% of 190,000 active;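 active = percentage of spot-positive cells more than 3 SD above its plate mean, without a fluorescence outlier flag or 80% toxicity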;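 also: spot-positive cell cutoff set from DMSO-treated cells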
Numbers without * were called inactive; i = inactive; · = not tested or not shown; + = active, no number.

SMILES | L major viab | PTEN del growth | HCT116 bCat-KO | Dynein transport | Autophagy HCS
NC1=Nc2cccc3cccc1c23 | 52* | · | · | 1.9 | i
COc1ccccc1NS(=O)(=O)c1cccc(C(=O)N/N=C/c2c(C)nn(-c3ccccc3)c2N2CCCC2)c1 | 96* | 82 | 87 | -0.36 | i
O=C(CCN1CCC(c2cccs2)=N1)c1cccs1 | · | · | · | -0.018 | ·
CCc1cccc(CC)c1NC(=S)NCc1ccc2c(c1)OCO2 | 60* | 72 | 78 | 0.087 | i
O=C(/C=C\c1ccc(-c2cccc([N+](=O)[O-])c2)o1)N1CCOCC1 | 1 | · | · | -1.4 | i
COc1ccc2c(c1)c1nnc(SCC(=O)N3C(C)CCCC3C)nc1n2C (stereo not drawn) | 78* | 71 | 74 | -0.039 | i
COc1ccc(C(=O)/C=C/c2cccs2)c(OC(=O)N2CCOCC2)c1 | 41 | 32 | 45 | -2.4 | i
Cc1ccc(C(=O)COC(=O)CCCC(=O)Nc2cc(C(F)(F)F)ccc2Cl)cc1C | 26 | 91 | 89 | -0.33 | i
COc1ccc(NC(=O)/C(=C/c2ccc(OC(C)=O)c(OC)c2)NC(C)=O)cc1 | 1 | 95 | 100 | 0.16 | i
Cc1cccc(C)c1OCC(O)CNC(C)C (stereo not drawn) | -1 | 100 | 102 | 0.83 | i
CC1=CN2C(=N)/C(=C/c3cn(CCCOc4ccccc4C)c4ccccc34)C(=O)N=C2S1 | 46 | 75 | 102 | -0.18 | i
CC(=O)N1CCc2cc(Br)cc(S(=O)(=O)N3CCCCCC3)c21 | 32 | 83 | 96 | -0.67 | i
Cc1[nH]nc2c1C(c1ccsc1)C(C#N)=C(N)O2 (stereo not drawn) | 57* | 92 | 79 | -0.39 | i
COc1ccccc1NS(=O)(=O)c1cccc(C(=O)N/N=C/c2cn(-c3ccccc3)nc2-c2ccccc2)c1 | 53* | 12 | 17 | -1 | i
O=C(NCc1ccco1)NC1CCCCC1 | -1 | 86 | 89 | 0.22 | i
c1ccc(CSc2ncn[nH]2)nc1 | 10 | · | · | -0.092 | i
O=C(NCCOc1cccc2cccnc12)c1cccs1 | -1 | · | · | 0.39 | i
CCOC(=O)c1[nH]c(C)c(C(=O)N2CCN(c3cccc(Cl)c3)CC2)c1C | 2 | 73 | 78 | -1.6 | i
Clc1ccc(SCCOCCN2CCCCC2)cc1 | 98* | 84 | 89 | -0.58 | i
O=C(c1cc2ncccn2n1)N1CCc2c([nH]c3ccccc23)C1c1ccccc1F (stereo not drawn) | 56* | · | · | -0.06 | i
O=C(Nc1ccccc1)c1nn(-c2ccccc2)c(=O)cc1C(F)(F)F | 11 | 30 | 69 | -0.32 | +
CCOc1ccc(Oc2c(C)oc3cc(O)ccc3c2=O)cc1 | 0 | · | · | -0.049 | i
O=C(c1ccccc1)c1ccc(N2CCOCC2)c(F)c1 | 53* | 74 | 70 | 2.1 | i
COc1ccc(C(=O)Nc2nc3ccccc3[nH]2)cc1OC | 65* | 98 | 92 | -0.25 | i
O=C(c1cn(-c2ccccc2)nc1-c1cccs1)N1CCN(c2ccc(F)cc2)CC1 | 32 | 68 | 83 | -0.4 | i
SMILES | L major viab | PTEN del growth | HCT116 bCat-KO | Dynein transport | Autophagy HCS
CC(/C=C/c1ccc2c(c1)OCO2)=N/NC(=O)c1ccncc1 | · | · | · | -0.51 | ·
COc1cc(OC)c(C2C3=C(CCCC3=O)Nc3nc4ccccc4n32)cc1OC (stereo not drawn) | 99* | 95 | 93 | -0.19 | i
CCOc1ccc(S(=O)(=O)N/N=C2/CC(c3ccccc3)Oc3ccccc32)cc1 (stereo not drawn) | 50* | 90 | 89 | 0.082 | i
COc1ccc2c(c1)c1ncn(CCCN3CCOCC3)c(=O)c1n2C | 55* | 90 | 88 | 0.21 | i
Cc1ccc(OCC(O)CN2CCN(CC(O)COC(C)C)CC2)c(C(C)(C)C)c1 (stereo not drawn) | 77* | 95 | 112 | 0.96 | i
COc1ccc(C(=O)Nc2cccc([N+](=O)[O-])c2)cc1Br | -3 | · | · | 0.037 | i
O=C(NCC1CC1)[C@@H]1C[C@H]1[C@@H](NP(=O)(c1ccccc1)c1ccccc1)c1ccccc1 | -6 | 0.1* | 0.2* | 1.7 | i
COc1ccc(NC(=O)CC2SC3=NCCN3C2=O)cc1 (stereo not drawn) | -2 | · | · | -0.78 | i
CCOC(=O)CSc1n[nH]c(NC(=O)CC)n1 | -1 | · | · | 0.47 | i
O=C(Oc1cccc2cccnc12)c1ccco1 | 99* | 1.8* | 3.0* | 0.29 | i
CCOCCCNC(=O)/C(C#N)=C/c1cc(OC)c(O)c([N+](=O)[O-])c1 | 0 | · | · | -0.46 | i
CCOC(=O)N1CCN(C(=O)CCn2c(=S)[nH]c3ccsc3c2=O)CC1 | 1 | · | · | -0.35 | i
COc1ccc(C/C(C)=N/NC(=S)Nc2ccc(Cl)cc2)cc1 | · | · | · | -0.34 | ·
CC(C)c1ccccc1NC(=S)N1CCN(Cc2ccc3c(c2)OCO3)CC1 | 77* | · | · | -0.51 | i
COc1ccc(NC(=O)C(NCC(C)C)c2ccccc2)cc1Cl (stereo not drawn) | 19 | · | · | -0.37 | i
CC(=O)n1cc([C@H]2C=C(C(=O)Nc3ccccc3)O[C@@H](OCc3ccc(CO)cc3)C2)c2ccccc21 | 60* | · | · | -0.39 | i
Cc1ccc(C(C[N+](=O)[O-])c2c(-c3ccccc3O)[nH][nH]c2=O)cc1 (stereo not drawn) | 100* | 3.6* | 3.5* | -2.1 | i
CCOc1ccccc1C(=O)N1CCN(C(c2ccccc2)c2ccccc2)CC1 | 95* | 69 | 72 | 0.046 | i
CC(=O)O[C@]1(C(C)=O)CC[C@H]2[C@@H]3C=C(Cl)C4=CC(=O)CC[C@]4(C)[C@H]3CC[C@@]21C | 68* | 62 | 65 | -0.3 | i
CCCCn1c(-c2ccccc2)cnc1SCC(=O)NCCc1ccc(OC)c(OC)c1 | 66* | 61 | 57 | · | i
COc1ccccc1C(=O)NC1CCN(C(=S)NCCc2ccccc2)CC1 | -1 | · | · | -0.29 | i
COc1ccc(-c2[nH]ncc2CNCCc2ncccc2C)cc1F | -2 | · | · | -0.089 | i
COc1ccccc1N1CCN(C2CCN(C(=O)c3ccc(F)cc3)CC2)CC1 | -10 | 88 | 90 | -0.43 | i
O=C(c1ccc(S(=O)(=O)Nc2ccc(F)cc2)cc1)N1CCN(c2ccccn2)CC1 | 99* | · | · | 0.21 | i
CC(=O)Nc1ccccc1/C=C/c1ccc2c(C)cc(C)c(O)c2n1 | -4 | 3.3* | 12 | 0.58 | i
OCCC1CN(Cc2ccc3nsnc3c2)CCN1CCc1ccccc1 (stereo not drawn) | 84* | · | · | -0.25 | i
CC(C)(C=O)C1=CC(=O)c2ccccc2C1=O | 56* | 1.7* | 1.3* | -3.6* | i
COc1ccccc1NC(=O)Cn1c(=O)n(CCc2c[nH]c3ccccc23)c(=O)c2cccnc21 | 65* | 60 | 59 | 2.3 | i
O=C(NC1CC1)C1CCN(C2CCN(C(=O)Cc3ccc4c(c3)OCO4)CC2)CC1 | -2 | · | · | -0.61 | i
